This is a sample that favours compounds with a hit; in the whole collection about 3.7% have one here.
hERG protect: compounds protecting human hERG from proarrhythmic drug block; 0.51% of 310,000 active; activation (rescue from dofetilide block), less the hit threshold, % at 10 µM; Q12809; CHO-hERG, FluxOR thallium flux, dofetilide IC70 present; AID 1511;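 active means activation above the mean of controls blocked by dofetilide plus 5 SD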;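 further: thallium influx through hERG after potassium depolarization seen as dye fluorescence rise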
KCNQ1 inh: inhibitors of human KCNQ1 potassium channel | P51787 | CHO-K1 KCNQ1, FluxOR thallium flux fluorescence; stronger effect = higher value | B-score at 10 µM | 1.3% of 310,000 active | AID 2642;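 active means compounds whose thallium flux B-score, printed positive for inhibition, exceeds three library SD while starting fluorescence stays within three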;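 further: channel opened by potassium depolarization with thallium stimulus after 20 min compound exposure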
Kir21 inh: Kir2.1 (mouse) channel inhibition; B-score at 10 µM; 0.85% of 310,000 active; AID 1672; HEK293-Kir2.1, FluxOR thallium flux fluorescence; stronger effect = lower value;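 active means fluorescence ratio B-score at or below minus 3 SD of library scores, with starting-brightness B-score within 2 SD, cut at about -4.2 in these data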;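 further: channel flux triggered by added potassium and thallium sulfate stimulus; B-score of peak minus minimum fluorescence over baseline after thallium stimulus; more negative B-score means stronger Kir2.1 block with less thallium influx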
KCNK9 block: inhibitors of human KCNK9 two-pore domain potassium channel | Q9NPC2 | HEK293 KCNK9, FluxOR thallium flux fluorescence; stronger effect = lower value | B-score at 10 µM | 1.2% of 310,000 active;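 active means ratio B-score over 3 SD below the library mean, with starting fluorescence within 5 SD of its mean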;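 further: negative B-score means less thallium flux so channel inhibition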
Target sequence (Q9NPC2 whole entry, looked up, the tested form may be a part): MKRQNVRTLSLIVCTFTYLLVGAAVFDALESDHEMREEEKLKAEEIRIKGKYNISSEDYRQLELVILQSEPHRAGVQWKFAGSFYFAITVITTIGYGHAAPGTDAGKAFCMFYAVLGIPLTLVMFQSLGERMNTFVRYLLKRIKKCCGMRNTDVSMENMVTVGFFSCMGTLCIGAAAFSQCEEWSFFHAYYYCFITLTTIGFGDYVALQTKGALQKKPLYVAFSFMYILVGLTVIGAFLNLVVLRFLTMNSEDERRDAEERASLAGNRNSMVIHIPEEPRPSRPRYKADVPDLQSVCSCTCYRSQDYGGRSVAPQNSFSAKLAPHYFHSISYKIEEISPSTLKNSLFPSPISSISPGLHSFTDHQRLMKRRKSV
KCNQ1 act: human KCNQ1 channel potentiation or activation | CHO-K1 KCNQ1, thallium flux FluxOR fluorescence; stronger effect = higher value | B-score at 10 µM | 0.35% of 310,000 active | AID 2648;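 active means fluorescence ratio B-score, a plate-corrected score, at least three library SD, with initial intensity B-score within 5 SD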
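Assay system: CHO-K1 cells stably expressing KCNQ1; Medium: assay buffer with matched DMSO; Also added: K+/Tl+ depolarizing stimulus; Dosing: single dose; Timing: dye 90 min, compound 20 min, room temperature; Measured by: kinetic FluxOR thallium fluorescence, 10-s 1-Hz baseline, 110-s post-stimulus read; Read-out: peak-minus-minimum fluorescence over initial fluorescence, negative-control normalized, B-scored.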
KCNK3 block: human KCNK3 channel inhibition, primary screen. CHO-KCNK3 thallium flux, FluxOR fluorescence; stronger effect = lower value. B-score at 10 µM. O14649. 0.84% of 340,000 active;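 active means B-score under library mean minus 4 SD, starting fluorescence ratio at most library mean plus 5 SD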;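 further: more negative B-score means stronger inhibition of thallium flux through KCNK3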
A number is an active result; – = inactive; · = no result given.

SMILES | hERG protect | KCNQ1 inh | Kir21 inh | KCNK9 block | KCNQ1 act | KCNK3 block
CCOC(=O)C1(CCOc2ccccc2)CCN(Cc2cccs2)CC1 | – | – | -5 | – | – | –
O=C(/C=C/c1ccc2c(c1)OCO2)c1cccnc1 | – | – | -5.2 | – | – | –
CN1C(=O)C2(OCCCO2)c2ccccc21 | – | – | – | – | – | –
CCN(CC)CCN1C(=O)/C(=C\c2ccc(Cl)c([N+](=O)[O-])c2)SC1=Nc1ccc(OC)cc1 | – | – | – | – | – | –
Cc1ccc(CSCCNS(=O)(=O)c2ccc(C)cc2)cc1 | – | – | -5.48 | – | – | –
Cc1cccc(NC(=S)NCC(C)CSc2ccc(Cl)cc2)c1 (configuration not stated) | – | 9 | – | – | – | –
COc1ccc(S(=O)(=O)Oc2ccc(C(=S)N3CCOCC3)cc2OC)cc1 | – | – | – | – | – | –
COC(=O)C1=C(C)N(Cc2ccccc2)C(=NCc2ccccc2)N[C@H]1c1cccc(F)c1 | – | – | -8.8 | – | – | –
CCCC1CCc2[nH]nc(C(=O)NN)c2C1 (configuration not stated) | · | · | · | · | · | –
O=C(c1ccco1)N1CCN=C1SCc1ccc(F)cc1 | – | – | – | – | 39 | –
CCN1CCN(c2ccc(S(=O)(=O)N3CCCCC3)cc2N)CC1 | · | · | · | · | · | –
CN1CCN(C(=O)NCC23CC4CC(CC(C4)C2)C3)CC1 | – | – | – | – | – | –
CCOc1ccc(C(=O)OCCN(CC)CC)cc1 | – | – | – | – | – | –
COc1ccc(C(F)(F)F)cc1N/C=C/c1nnnn1-c1ccc(C)cc1 | – | – | – | -6.7 | – | –
O=C(CNc1cccc(S(=O)(=O)N2CCCC2)c1)Nc1ccc(C(F)(F)F)cc1 | – | – | – | – | – | –
CCOC(=O)N1CCN(S(=O)(=O)c2ccc3c(c2)NC(=O)CO3)CC1 | · | · | · | · | · | –
O=[N+]([O-])c1ccc(-c2ccc(/C=N/n3cnnc3)o2)c(Br)c1 | 7.5 | – | – | – | – | –
CCNc1oc(-c2ccccc2F)nc1S(=O)(=O)c1ccccc1 | – | – | – | – | – | –
C/C(N)=C(/C#N)C(=O)CSc1nc2ccccc2c(=O)n1Cc1ccc(F)cc1 | – | – | – | – | 8 | –
Cc1cccc(C)c1NC(=O)CNC(=O)C(C)N1CCN(c2cccc(Cl)c2)CC1 (configuration not stated) | · | · | · | · | · | –
CC1(CCc2ccccc2)NC(=O)N(CC(=O)Nc2c(F)cccc2F)C1=O (configuration not stated) | · | · | · | · | · | –
O=C(CSc1ccc(Cl)cc1)N/N=C/c1cccnc1 | 8.2 | – | – | – | – | –
Cn1c2cc(C#N)sc2c2cnn(Cc3ccc(F)cc3)c(=O)c21 | · | · | · | · | · | –
COc1cc(-c2nc(C(=O)NC3CCN(Cc4ccccc4)CC3)cc3c2[nH]c2ccccc23)cc(OC)c1OC | – | 6 | – | – | – | –
COc1ccc(Sc2nnc(-c3ccccc3)cc2C#N)cc1 | – | – | – | – | – | –
SMILES | hERG protect | KCNQ1 inh | Kir21 inh | KCNK9 block | KCNQ1 act | KCNK3 block
COc1ccc2nc(N=Nc3c(O)ccc4ccccc34)sc2c1 | 17 | – | – | – | 15 | ·
COc1ccccc1C(=O)NCCC(=O)N1CC=C(c2ccccc2)CC1 | – | – | -4.46 | – | – | –
CN(CCCN1CCOCC1)C(=O)c1cc(COc2c(F)cccc2F)on1 | – | – | – | – | – | –
Cc1cccc2sc(NC(=O)c3ccc(OCC4CCCO4)cc3)nc12 (configuration not stated) | 6.5 | – | – | – | – | –
Cc1ccc(O)c(C(=O)CC(=O)c2ccccc2Cl)c1 | 45.4 | – | – | – | 13 | –
CCOc1ccc(-c2nc(CSCC(=O)NC3CC3)c(C)o2)cc1 | – | – | – | – | – | –
